From ChEMBL document CHEMBL1139955, “C(4)-alkyl substituted furanyl cyclobutenediones as potent, orally bioavailable CXCR2 and CXCR1 receptor antagonists” (Bioorg Med Chem Lett, 2007)

Experiments:
[1] = molecular target: T1, C-X-C chemokine receptor type 1 (Homo sapiens, UniProt P25024); assay: Displacement of [125I]IL8 from human CXCR1 expressed in CHO cells by SPA; format: cell-based
T1 sequence (P25024 whole entry): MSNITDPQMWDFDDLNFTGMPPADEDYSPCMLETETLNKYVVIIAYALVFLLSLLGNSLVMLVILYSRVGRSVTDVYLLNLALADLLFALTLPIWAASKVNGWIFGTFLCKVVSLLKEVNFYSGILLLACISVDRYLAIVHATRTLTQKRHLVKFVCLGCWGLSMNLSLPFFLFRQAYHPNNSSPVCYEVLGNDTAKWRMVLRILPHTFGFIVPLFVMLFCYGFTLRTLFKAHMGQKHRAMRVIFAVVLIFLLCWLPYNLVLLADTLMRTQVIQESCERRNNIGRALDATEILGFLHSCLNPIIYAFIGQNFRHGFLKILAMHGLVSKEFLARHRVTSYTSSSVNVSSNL

[2] = molecular target: T2, C-X-C chemokine receptor type 2 (Homo sapiens, UniProt P25025); assay: Displacement of [125I]IL8 from human CXCR2 expressed in CHO cells by SPA; format: cell-based
T2 sequence (P25025 whole entry): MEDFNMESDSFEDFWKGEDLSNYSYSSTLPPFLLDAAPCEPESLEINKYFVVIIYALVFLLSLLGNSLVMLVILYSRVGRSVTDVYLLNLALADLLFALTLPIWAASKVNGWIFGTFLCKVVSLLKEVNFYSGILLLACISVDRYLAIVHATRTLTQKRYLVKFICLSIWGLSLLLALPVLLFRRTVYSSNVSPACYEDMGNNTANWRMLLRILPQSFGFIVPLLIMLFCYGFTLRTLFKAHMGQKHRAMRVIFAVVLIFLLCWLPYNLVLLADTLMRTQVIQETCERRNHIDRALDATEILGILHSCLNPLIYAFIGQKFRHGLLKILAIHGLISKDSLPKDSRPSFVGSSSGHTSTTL

Neutrophil [3] = assay: Inhibition of GROalpha-induced migration of human neutrophils by chemotaxis assay; format: functional, cell-based
Procedure, shortened: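 Human neutrophil migration stimulated with 30 nM Gro-α; IC50 determined.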

Mus musculus = organism: Mus musculus; assay: Antiinflammatory activity against mouse model of cigarette smoke-induced neutrophilic inflammation; format: functional
[4] = AUC in monkey at 3 mg/kg, po after 48 hrs; format: ADME, organism-based, Macaca mulatta; set-up: time < 48 hr, dose 3 mg/kg, route oral; details: rhesus monkey, plasma
[5] = Cmax in mouse at 25 mg/kg, po after 7 hrs; format: ADME, organism-based; set-up: dose 25 mg/kg, route oral; details: in vivo
Rattus norvegicus = organism: Rattus norvegicus; assay: Antiinflammatory activity against rat model of lipopolysaccharide-induced pulmonary inflammation; format: functional
[6] = Cmax in rat at 10 mg/kg, po after 6 hrs; format: ADME, organism-based; set-up: dose 10 mg/kg, route oral; details: in vivo
[7] = Cmax in monkey at 3 mg/kg, po after 48 hrs; format: ADME, organism-based, Macaca mulatta; set-up: dose 3 mg/kg, route oral; details: rhesus monkey, in vivo
Neutrophil [8] = assay: Inhibition of IL8-induced migration of human neutrophils by chemotaxis assay; format: functional, cell-based
Procedure, shortened: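 Human neutrophil migration stimulated with 3 nM IL-8; IC50 determined.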

[9] = AUC in dog at 2 mg/kg, po after 48 hrs; format: ADME, organism-based, Canis lupus familiaris; set-up: time < 48 hr, dose 2 mg/kg, route oral; details: plasma
[10] = AUC in mouse at 25 mg/kg, po after 7 hrs; format: ADME, organism-based; set-up: time < 7 hr, dose 25 mg/kg, route oral; details: plasma
[11] = AUC in rat at 10 mg/kg, po after 6 hrs; format: ADME, organism-based; set-up: time < 6 hr, dose 10 mg/kg, route oral; details: plasma
[12] = Cmax in dog at 2 mg/kg, po after 48 hrs; format: ADME, organism-based, Canis lupus familiaris; set-up: dose 2 mg/kg, route oral; details: in vivo

Ki [1] [nM]	Ki [2] [nM]	SMILES	also measured
123	10	CC[C@@H](Nc1c(Nc2cccc(C(=O)N(C)C)c2O)c(=O)c1=O)c1sccc1C	
3	1	CC[C@@H](Nc1c(Nc2cccc(C(=O)N(C)C)c2O)c(=O)c1=O)c1cc(C(C)C)co1	IC50 [1]: 7.3 nM; IC50 (Neutrophil [3]): 0.5 nM; IC50 [2]: 1.3 nM; ED50 (Mus musculus): 1 mg/kg; AUC at 48 h [4]: 4.2 µM·h; Cmax [5]: 4.6 µM; ED50 (Rattus norvegicus): 0.9 mg/kg; Cmax [6]: 3.8 µM; Cmax [7]: 0.38 µM; IC50 (Neutrophil [8]): 37 nM; AUC at 48 h [9]: 7.1 µM·h; AUC at 7 h [10]: 4.6 µM·h; AUC at 6 h [11]: 5.4 µM·h; Cmax [12]: 5.3 µM
10	3	CC(C)c1coc([C@H](Nc2c(Nc3cccc(C(=O)N(C)C)c3O)c(=O)c2=O)C2CC2)c1	
7.6	0.6	CCC(C)c1coc([C@@H](CC)Nc2c(Nc3cccc(C(=O)N(C)C)c3O)c(=O)c2=O)c1 (some centres undefined)	
34	2	CCCCc1coc([C@@H](CC)Nc2c(Nc3cccc(C(=O)N(C)C)c3O)c(=O)c2=O)c1	
7	1	CCc1coc([C@@H](CC)Nc2c(Nc3cccc(C(=O)N(C)C)c3O)c(=O)c2=O)c1	AUC at 6 h [11]: 17.4 µM·h
283	4	CC[C@@H](Nc1c(Nc2cccc(C(=O)N(C)C)c2O)c(=O)c1=O)c1cc(C2CCCCC2)co1	
14	4	CC(C)c1coc([C@H](Nc2c(Nc3cccc(C(=O)N(C)C)c3O)c(=O)c2=O)C(C)(C)C)c1	
50	2	CC(C)c1coc([C@@H](C)Nc2c(Nc3cccc(C(=O)N(C)C)c3O)c(=O)c2=O)c1	
10	4	CC[C@@H](Nc1c(Nc2cccc(C(=O)N(C)C)c2O)c(=O)c1=O)c1cc(C(C)(C)C)co1	
53	3	CC[C@@H](Nc1c(Nc2cccc(C(=O)N(C)C)c2O)c(=O)c1=O)c1cc(C2CCCC2)co1	
9	4	CC[C@@H](Nc1c(Nc2cccc(C(=O)N(C)C)c2O)c(=O)c1=O)c1cc(C)co1	AUC at 6 h [11]: 32.6 µM·h
30	0.8	CCC(CC)c1coc([C@@H](CC)Nc2c(Nc3cccc(C(=O)N(C)C)c3O)c(=O)c2=O)c1	
24	5	CC[C@@H](Nc1c(Nc2cccc(C(=O)N(C)C)c2O)c(=O)c1=O)c1cc(C)cs1	
11	4	CC(C)c1coc([C@H](Nc2c(Nc3cccc(C(=O)N(C)C)c3O)c(=O)c2=O)C(C)C)c1	
16	6	CC(C)c1coc([C@H](Nc2c(Nc3cccc(C(=O)N(C)C)c3O)c(=O)c2=O)C(F)(F)F)c1	
14	9	CC[C@@H](Nc1c(Nc2cccc(C(=O)N(C)C)c2O)c(=O)c1=O)c1cc(CCCCN2CCOCC2)co1	
146	5	CC[C@@H](Nc1c(Nc2cccc(C(=O)N(C)C)c2O)c(=O)c1=O)c1ccc(C)s1	
379	25	CCc1ccoc1[C@@H](CC)Nc1c(Nc2cccc(C(=O)N(C)C)c2O)c(=O)c1=O	
